Test results from ChEMBL document CHEMBL1153733, “Imidazole derivatives as possible microbicides with dual protection” (Eur J Med Chem, 2010).
Values after ≈ are worked out from the molar mass of the structure shown.

What follows are molecules tested on Spermatozoa (assay: Sperimcidal activity against human spermatozoa assessed as sperm motility at 1 % drug solution%). Settings: not given.
Format: functional
Outline: (§1)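 Drop of sperm–compound mixture placed on slide under cover glass, examined by phase contrast microscopy in five fields; percentage of motile spermatozoa scored visually within 30–40 s. N-9 as reference control; some compounds tested as D-(-)-tartrate salts.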
For `Cc1ncc([N+](=O)[O-])n1CCSC(=S)N1CCCC1.O=C(O)C(O)C(O)C(=O)O`, the Activity was 0%.
`Cc1ncc([N+](=O)[O-])n1CCSC(=S)N(C)C.O=C(O)C(O)C(O)C(=O)O` gave an Activity of 0%.
`COc1ccccc1N1CCN(C(=S)SCCn2c([N+](=O)[O-])cnc2C)CC1.O=C(O)C(O)C(O)C(=O)O` showed an Activity of 0%.
Work on `Cc1ncc([N+](=O)[O-])n1CCSC(=S)N1CCN(c2ccccn2)CC1.O=C(O)C(O)C(O)C(=O)O` yielded an Activity of 0%.
In the case of `Cc1ncc([N+](=O)[O-])n1CCOC(=S)[S-].[Na+]` [METRONIDAZOLE XANTHATE], the Activity is reported as 90.24%.
In the case of `Cc1ncc([N+](=O)[O-])n1CCO` [METRONIDAZOLE], the Activity is reported as 100%.
Molecule `CCCCCCCCCc1ccc(OCCOCCOCCOCCOCCOCCOCCOCCOCCO)cc1` [NONOXYNOL 9] has an Activity of 0%.

These molecules were tested on Candida albicans (assay: Antifungal activity against Candida albicans after 48 hrs by broth microdilution technique). Settings: not given.
Format: functional
Outline: (§2)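 Broth microdilution MIC per NCCLS guidelines in RPMI 1640 buffered with MOPS; starting inoculum of test culture 1–5 × 10³ CFU/mL.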
With `Cc1ncc([N+](=O)[O-])n1CCSC(=S)N1CCCC1.O=C(O)C(O)C(O)C(=O)O` the MIC was 50 µg/mL.
For `Cc1ncc([N+](=O)[O-])n1CCSC(=S)N(C)C.O=C(O)C(O)C(O)C(=O)O`, the MIC was over 50 µg/mL.
Work on `COc1ccccc1N1CCN(C(=S)SCCn2c([N+](=O)[O-])cnc2C)CC1.O=C(O)C(O)C(O)C(=O)O` yielded an MIC of over 50 µg/mL.
`Cc1ncc([N+](=O)[O-])n1CCSC(=S)N1CCN(c2ccccn2)CC1.O=C(O)C(O)C(O)C(=O)O` gave an MIC of over 50 µg/mL.
`OC(Cn1cncn1)(Cn1cncn1)c1ccc(F)cc1F` [FLUCONAZOLE] gave an MIC of 0.5 µg/mL (≈ 1.63 µM).
For `Cc1ncc([N+](=O)[O-])n1CCOC(=S)[S-].[Na+]` [METRONIDAZOLE XANTHATE], the MIC was over 50 µg/mL.
In the case of `CCCCCCCCCc1ccc(OCCOCCOCCOCCOCCOCCOCCOCCOCCO)cc1` [NONOXYNOL 9], the MIC is reported as over 50 µg/mL.

These molecules were tested on Cryptococcus neoformans (assay: Antifungal activity against Cryptococcus neoformans after 48 hrs by broth microdilution technique). Settings: not given.
Format: functional
Outline: as §2
Molecule `Cc1ncc([N+](=O)[O-])n1CCSC(=S)N1CCCC1.O=C(O)C(O)C(O)C(=O)O` has an MIC of 50 µg/mL.
Molecule `Cc1ncc([N+](=O)[O-])n1CCSC(=S)N(C)C.O=C(O)C(O)C(O)C(=O)O` has an MIC of over 50 µg/mL.
With `COc1ccccc1N1CCN(C(=S)SCCn2c([N+](=O)[O-])cnc2C)CC1.O=C(O)C(O)C(O)C(=O)O` the MIC was over 50 µg/mL.
`Cc1ncc([N+](=O)[O-])n1CCSC(=S)N1CCN(c2ccccn2)CC1.O=C(O)C(O)C(O)C(=O)O` gave an MIC of over 50 µg/mL.
`OC(Cn1cncn1)(Cn1cncn1)c1ccc(F)cc1F` [FLUCONAZOLE] gave an MIC of 1 µg/mL (≈ 3.27 µM).
`Cc1ncc([N+](=O)[O-])n1CCOC(=S)[S-].[Na+]` [METRONIDAZOLE XANTHATE] gave an MIC of over 50 µg/mL.

Each molecule was assayed on Spermatozoa (assay: Sperimcidal activity against human spermatozoa assessed as sperm immobilization at 1 % drug solution%). Settings: not given.
Format: functional
Outline: as §1
`Cc1ncc([N+](=O)[O-])n1CCSC(=S)N1CCCC1.O=C(O)C(O)C(O)C(=O)O` gave an Activity of 100%.
`Cc1ncc([N+](=O)[O-])n1CCSC(=S)N(C)C.O=C(O)C(O)C(O)C(=O)O` was tested, and the Activity was 100%.
`COc1ccccc1N1CCN(C(=S)SCCn2c([N+](=O)[O-])cnc2C)CC1.O=C(O)C(O)C(O)C(=O)O` showed an Activity of 100%.
In the case of `Cc1ncc([N+](=O)[O-])n1CCSC(=S)N1CCN(c2ccccn2)CC1.O=C(O)C(O)C(O)C(=O)O`, the Activity is reported as 100%.

These molecules were tested on Candida parapsilosis (assay: Antifungal activity against Candida parapsilosis after 48 hrs by broth microdilution technique). Settings: Lodderomyces parapsilosis.
Format: functional
Outline: as §2
`Cc1ncc([N+](=O)[O-])n1CCSC(=S)N1CCCC1.O=C(O)C(O)C(O)C(=O)O` gave an MIC of over 50 µg/mL.
`Cc1ncc([N+](=O)[O-])n1CCSC(=S)N(C)C.O=C(O)C(O)C(O)C(=O)O` showed an MIC of over 50 µg/mL.
With `COc1ccccc1N1CCN(C(=S)SCCn2c([N+](=O)[O-])cnc2C)CC1.O=C(O)C(O)C(O)C(=O)O` the MIC was over 50 µg/mL.
Work on `Cc1ncc([N+](=O)[O-])n1CCSC(=S)N1CCN(c2ccccn2)CC1.O=C(O)C(O)C(O)C(=O)O` yielded an MIC of over 50 µg/mL.
Molecule `OC(Cn1cncn1)(Cn1cncn1)c1ccc(F)cc1F` [FLUCONAZOLE] has an MIC of 1 µg/mL (≈ 3.27 µM).
For `Cc1ncc([N+](=O)[O-])n1CCOC(=S)[S-].[Na+]` [METRONIDAZOLE XANTHATE], the MIC was over 50 µg/mL.
`CCCCCCCCCc1ccc(OCCOCCOCCOCCOCCOCCOCCOCCOCCO)cc1` [NONOXYNOL 9] showed an MIC of 50 µg/mL (≈ 81.1 µM).

Each molecule was assayed on Aspergillus fumigatus (assay: Antifungal activity against Aspergillus fumigatus after 48 hrs by broth microdilution technique). Settings: not given.
Format: functional
Outline: as §2
With `Cc1ncc([N+](=O)[O-])n1CCSC(=S)N1CCCC1.O=C(O)C(O)C(O)C(=O)O` the MIC was over 50 µg/mL.
In the case of `Cc1ncc([N+](=O)[O-])n1CCSC(=S)N(C)C.O=C(O)C(O)C(O)C(=O)O`, the MIC is reported as over 50 µg/mL.
`COc1ccccc1N1CCN(C(=S)SCCn2c([N+](=O)[O-])cnc2C)CC1.O=C(O)C(O)C(O)C(=O)O` was tested, and the MIC was over 50 µg/mL.
`Cc1ncc([N+](=O)[O-])n1CCSC(=S)N1CCN(c2ccccn2)CC1.O=C(O)C(O)C(O)C(=O)O` showed an MIC of over 50 µg/mL.
`OC(Cn1cncn1)(Cn1cncn1)c1ccc(F)cc1F` [FLUCONAZOLE] showed an MIC of 2 µg/mL (≈ 6.53 µM).
In the case of `Cc1ncc([N+](=O)[O-])n1CCOC(=S)[S-].[Na+]` [METRONIDAZOLE XANTHATE], the MIC is reported as over 50 µg/mL.

Each molecule was assayed on HeLa (assay: Cytotoxicity against human HeLa cells at 200 ug/ml after 24 hrs by MTT assay). Settings: not given.
Format: cell-based
Outline: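 HeLa cells seeded at 5.0 × 10⁴ per well in DMEM with 10% FCS, 24 h at 37 °C in 5% CO₂; medium replaced with fresh medium containing test dilutions, 10% DMSO vehicle in control wells. After a further 24 h, MTT added; formazan dissolved in DMSO, OD read at 540 nm. Mean ± SE of 3 estimations.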
With `Cc1ncc([N+](=O)[O-])n1CCSC(=S)N1CCCC1.O=C(O)C(O)C(O)C(=O)O` the Activity was “Non-toxic”.
`Cc1ncc([N+](=O)[O-])n1CCSC(=S)N(C)C.O=C(O)C(O)C(O)C(=O)O` was tested, and the Activity was “Non-toxic”.
`COc1ccccc1N1CCN(C(=S)SCCn2c([N+](=O)[O-])cnc2C)CC1.O=C(O)C(O)C(O)C(=O)O` was tested, and the Activity was “Non-toxic”.
For `Cc1ncc([N+](=O)[O-])n1CCSC(=S)N1CCN(c2ccccn2)CC1.O=C(O)C(O)C(O)C(=O)O`, the Activity was “Non-toxic”.
For `OC(Cn1cncn1)(Cn1cncn1)c1ccc(F)cc1F` [FLUCONAZOLE], the Activity was “Non-toxic”.
With `Cc1ncc([N+](=O)[O-])n1CCOC(=S)[S-].[Na+]` [METRONIDAZOLE XANTHATE] the Activity was “Non-toxic”.
With `Cc1ncc([N+](=O)[O-])n1CCO` [METRONIDAZOLE] the Activity was “Non-toxic”.

The molecules below were run on Sporothrix schenckii (assay: Antifungal activity against Sporothrix schenckii after 48 hrs by broth microdilution technique). Settings: not given.
Format: functional
Outline: as §2
In the case of `Cc1ncc([N+](=O)[O-])n1CCSC(=S)N1CCCC1.O=C(O)C(O)C(O)C(=O)O`, the MIC is reported as 25 µg/mL.
`Cc1ncc([N+](=O)[O-])n1CCSC(=S)N(C)C.O=C(O)C(O)C(O)C(=O)O` was tested, and the MIC was over 50 µg/mL.
With `COc1ccccc1N1CCN(C(=S)SCCn2c([N+](=O)[O-])cnc2C)CC1.O=C(O)C(O)C(O)C(=O)O` the MIC was 50 µg/mL.
`Cc1ncc([N+](=O)[O-])n1CCSC(=S)N1CCN(c2ccccn2)CC1.O=C(O)C(O)C(O)C(=O)O` was tested, and the MIC was 50 µg/mL.
`OC(Cn1cncn1)(Cn1cncn1)c1ccc(F)cc1F` [FLUCONAZOLE] was tested, and the MIC was 2 µg/mL (≈ 6.53 µM).
`Cc1ncc([N+](=O)[O-])n1CCOC(=S)[S-].[Na+]` [METRONIDAZOLE XANTHATE] gave an MIC of over 50 µg/mL.

The molecules below were run on Trichophyton mentagrophytes (assay: Antifungal activity against Trichophyton mentagrophytes after 48 hrs by broth microdilution technique). Settings: not given.
Format: functional
Outline: as §2
For `Cc1ncc([N+](=O)[O-])n1CCSC(=S)N1CCCC1.O=C(O)C(O)C(O)C(=O)O`, the MIC was 50 µg/mL.
In the case of `Cc1ncc([N+](=O)[O-])n1CCSC(=S)N(C)C.O=C(O)C(O)C(O)C(=O)O`, the MIC is reported as 50 µg/mL.
`COc1ccccc1N1CCN(C(=S)SCCn2c([N+](=O)[O-])cnc2C)CC1.O=C(O)C(O)C(O)C(=O)O` gave an MIC of 25 µg/mL.
In the case of `Cc1ncc([N+](=O)[O-])n1CCSC(=S)N1CCN(c2ccccn2)CC1.O=C(O)C(O)C(O)C(=O)O`, the MIC is reported as 50 µg/mL.
Work on `OC(Cn1cncn1)(Cn1cncn1)c1ccc(F)cc1F` [FLUCONAZOLE] yielded an MIC of 1 µg/mL (≈ 3.27 µM).
Work on `Cc1ncc([N+](=O)[O-])n1CCOC(=S)[S-].[Na+]` [METRONIDAZOLE XANTHATE] yielded an MIC of over 50 µg/mL.

What follows are molecules tested on Trichomonas vaginalis (assay: Antitrichomonal activity against Trichomonas vaginalis after 48 hrs by trypan blue exclusion assay). Settings: not given.
Format: functional
Outline: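 Trophozoites in TYM medium; stock solutions serially diluted in TYM to concentrations up to 0.1 mg/mL, DMSO/TYM as vehicle control. Parasites added, incubated anaerobically at 37 °C, viability checked by trypan blue exclusion under microscope (200×) from 3 to 48 h. MIC = lowest concentration with all cells dead at 48 h. Metronidazole reference; run three times.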
Work on `Cc1ncc([N+](=O)[O-])n1CCSC(=S)N1CCCC1.O=C(O)C(O)C(O)C(=O)O` yielded an MIC of 8.33 µM.
`Cc1ncc([N+](=O)[O-])n1CCSC(=S)N(C)C.O=C(O)C(O)C(O)C(=O)O` was tested, and the MIC was 1.14 µM.
With `COc1ccccc1N1CCN(C(=S)SCCn2c([N+](=O)[O-])cnc2C)CC1.O=C(O)C(O)C(O)C(=O)O` the MIC was 5.94 µM.
`Cc1ncc([N+](=O)[O-])n1CCSC(=S)N1CCN(c2ccccn2)CC1.O=C(O)C(O)C(O)C(=O)O` gave an MIC of 6.38 µM.
Molecule `Cc1ncc([N+](=O)[O-])n1CCOC(=S)[S-].[Na+]` [METRONIDAZOLE XANTHATE] has an MIC of 112 µM.
For `Cc1ncc([N+](=O)[O-])n1CCO` [METRONIDAZOLE], the MIC was 11.7 µM (≈ 2 µg/mL).
`CCCCCCCCCc1ccc(OCCOCCOCCOCCOCCOCCOCCOCCOCCO)cc1` [NONOXYNOL 9] showed an MIC of 60.8 µM (≈ 37.5 µg/mL).
